Here are results for three molecules from ChEMBL document CHEMBL2424538, “Synthesis, resolution, and biological evaluation of atropisomeric (aR)- and (aS)-16-methyllamellarins N: unique effects of the axial chirality on the selectivity of protein kinases inhibition” (J Med Chem, 2013).

For one test, the species on record is Bos taurus. Kind of test: Inhibition of calf thymus DNA topoisomerase 1-mediated relaxation of supercoiled pBR322 plasmid DNA at 50 uM 30 mins by ethidium bromide staining.
The nature of test [1]: Inhibition of M-phase starfish oocytes CDK1/cyclin B using [gamma-33P]ATP after 30 mins. To be noted: oocyte. Also noted: species or system Marthasterias glacialis. An outline of the steps:
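CDK1/cyclin B extracted from oocytes in homogenization buffer, affinity-purified on p9CKShs1-Sepharose and eluted with free p9CKShs1. Activity measured in buffer C with 1 mg/mL histone H1 and 15 μM [γ-33P]ATP, 30 min at 30 °C. Read-out: 33P captured on P81 phosphocellulose by scintillation counting; blank subtracted; activity as % of uninhibited control; DMSO controls.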

The target of test [2] is Dual specificity tyrosine-phosphorylation-regulated kinase 1A (Homo sapiens, UniProt Q13627). Kind of test: Inhibition of human recombinant DYRK1A expressed in Escherichia coli using [gamma-33P]ATP after 30 mins. The essentials: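 Enzyme (DYRK1A GST fusion purified on glutathione-agarose) assayed like CDK1/cyclin B: buffer C, 1 mg/mL histone H1, 15 μM [γ-33P]ATP, 30 min at 30 °C, P81 filter capture, scintillation counting, % of activity without inhibitor.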

A short description of test [3]: Cytotoxicity against human SH-SY5Y cells after 72 hrs by MTS assay. It counts as functional, cell-based. An outline of the steps: (§1)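 Neuroblastoma cells grown in DMEM with 2 mM L-glutamine, antibiotics and 10% FCS; viability read by MTS reduction. Triplicate assays, values within 10%. IC50 estimated graphically from dose−response curves of at least six inhibitor concentrations.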
On the technique in general: Tetrazolium dyes change colour on reduction, which living cells bring about.

The nature of test [4]: Inhibition of porcine brain CK1delta/epsilon using CKS peptide and [gamma-33P]ATP as substrate after 30 mins. Also noted: species or system Sus scrofa. An outline of the steps:
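CK1δ/ε affinity-purified on immobilized axin fragment. Reaction captured on P81 phosphocellulose, washed in 1% phosphoric acid, scintillation counted; blanks subtracted; activity as % of no-inhibitor control, DMSO controls.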

The next test relates to IMR-32. Kind of test: Cytotoxicity against human IMR32 cells after 72 hrs by MTS assay. As to conditions: IMR-32, 72 h. The test is classed as functional, cell-based. The essentials: as §1
The target in test [5] is Glycogen synthase kinase-3 (Sus scrofa, UniProt B2LUN4+I6LNT8). Kind of test: Inhibition of porcine brain GSK-3alpha/beta using GS-1 peptide and [gamma-33P]ATP as substrate after 30 mins. The essentials:
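GSK-3α/β purified on immobilized axin, diluted 1/100 in 1 mg/mL BSA with 10 mM DTT. Substrate GS-1 phosphopeptide (5 μL of 4 μM), buffer A pH 7.5, 15 μM [γ-33P]ATP, 30 min at 30 °C. Radioactivity on P81 paper counted; blank subtracted; results as % of activity without inhibitor.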

Another test relates to HeLa. Kind of test: Cytotoxicity against human HeLa cells after 72 hrs by colony formation assay. It counts as functional, cell-based. An outline of the steps:
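HeLa cells, 100−150 per well, cultured 72 h at 37 °C under 5% CO2 with varying compound concentrations in MEM with 10% fetal calf serum plus penicillin/streptomycin. Colonies (clusters of ≥40 cells) counted after methylene blue staining. Duplicates, at least four concentrations; IC50 by least-squares fit to logarithm-probit analysis.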

Activity calls are given as the source filed them. The calls are words filed in the database; no cut-off is given here.

Regarding `COc1cc(-c2c3c4cc(OC)c(O)cc4oc(=O)c3n3ccc4cc(O)c(OC)cc4c23)ccc1O`, the inhibition result in the test filed under Bos taurus was “Active”.

What is called IC50 is the point on the concentration scale where inhibition reaches its midpoint. As to `COc1ccc(-c2c3c4cc(OC)c(O)cc4oc(=O)c3n3ccc4cc(O)c(OC)cc4c23)cc1O`, the IC50 in test [1] was 70 nM; in test [2] it was 35 nM; in test [3], 40 nM; in test [4], above 10000 nM; in the test on IMR-32, 19 nM; in test [5], 5 nM. Moreover, half-maximal inhibition in the test with HeLa (IC50) required 32 nM. Also, the inhibition result in the test filed under Bos taurus is “Active”.

Take `CC[C@@]1(O)C(=O)OCc2c1cc1n(c2=O)Cc2cc3ccccc3nc2-1`: the inhibition entry in the test filed under Bos taurus is “Active”.
